IC50, inhibition and Ki data for 21 compounds are collected here from ChEMBL document CHEMBL4038319, “Development of a Potent Inhibitor of the Plasmodium Proteasome with Reduced Mammalian Toxicity” (J Med Chem, 2017).

The structures appear in SMILES notation. Bounds are passed on as bounds.

One series has as its system HepG2. In words: Cytotoxicity against human HepG2 cells harboring A16-CD81EGFP assessed as cell viability after 48 hrs by bioluminescence assay. The format is cell-based. The following applies: HepG2, 48 h. The method in brief:
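HepG2-A16-CD81EGFP cells, 3 × 10^3 per well, seeded 24 h ahead in DMEM with 5% FBS. Viability read by bioluminescence after 48 h and fitted by four-parameter regression; puromycin control.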

In series [1] the test system is Plasmodium falciparum. In words: Antimalarial activity against asexual blood stage Plasmodium falciparum Dd2 infected in human erythrocytes after 72 hrs by SYBR green 1 dye based fluorescence assay. The following applies: Dd2, 72 h. Format: functional, cell-based.
Series [2] deals with Plasmodium falciparum. The series is described as follows: Antimalarial activity against stage V gametocytes of Plasmodium falciparum NF54 infected in human erythrocytes after 72 hrs by mitotracker red based […] assay. To be noted: NF54, 72 h. Format: functional, cell-based.
The target in series [3] is T1, constitutive 20S proteasome beta5 subunit (Proteasome Macropain subunit MB1) (Homo sapiens, UniProt P28074).
T1 sequence (P28074 whole entry): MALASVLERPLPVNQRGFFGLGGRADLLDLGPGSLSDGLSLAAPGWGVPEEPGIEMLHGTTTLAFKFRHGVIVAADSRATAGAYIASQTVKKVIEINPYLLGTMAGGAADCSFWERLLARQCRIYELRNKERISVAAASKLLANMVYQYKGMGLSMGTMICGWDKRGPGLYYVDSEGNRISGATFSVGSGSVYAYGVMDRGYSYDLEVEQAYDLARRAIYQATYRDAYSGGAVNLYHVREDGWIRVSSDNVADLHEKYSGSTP
In words: Inhibition of human constitutive 20S proteasome beta5 subunit using suc-LLVY-AMC as substrate at 50 nM after 60 to 120 mins by fluorescence assay relative to control. To be noted: probe suc-LLVY-AMC. The method, boiled down: (§1)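 Pf20S enriched from asynchronous parasite lysate by two-step chromatography; human constitutive 20S from a commercial source. Enzymes at 0.29 nM with 25 μM Suc-LLE-AMC, Suc-LRR-AMC or Suc-LLVY-AMC in 20 mM Tris pH 7.5, 0.02% SDS. Inhibitor and substrate added together; AMC release rate (Ex 340/Em 465) taken from 60–120 min against DMSO.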

Series [4] has as its system Plasmodium falciparum. The series is described as follows: Inhibition of schizont stage Plasmodium falciparum 20S proteasome beta5 subunit using suc-LLVY-AMC as substrate at 50 nM after 60 to 120 mins by fluorescence assay relative to control. The method, boiled down:
as §1

The subject of series [5] is Plasmodium falciparum. In words: Inhibition of schizont stage Plasmodium falciparum 20S proteasome beta1 subunit using z-LLE-AMC as substrate at 450 nM after 60 to 120 mins by fluorescence assay relative to control.
Series [6] relates to Plasmodium falciparum. The series is described as follows: Inhibition of schizont stage Plasmodium falciparum 20S proteasome beta2 subunit using z-LRR-AMC as substrate at 450 nM after 60 to 120 mins by fluorescence assay relative to control.
Series [7] relates to Plasmodium falciparum. The series is described as follows: Inhibition of schizont stage Plasmodium falciparum 20S proteasome using suc-LLVY-AMC as substrate at 450 nM after 60 to 120 mins relative to control.
In series [8] the target is T2, Proteasome Macropain subunit MB1 (Homo sapiens, UniProt P28074).
T2 sequence (P28074 whole entry): T1 sequence (P28074 whole entry)
The series is described as follows: Irreversible inhibition of human 20S proteasome beta5 subunit using suc-LLVY-AMC as substrate after 4 hrs at 30 mins time interval by fluorescence assay.

Series [9] has as its system Plasmodium falciparum. The series is described as follows: Inhibition of early trophozoite stage Plasmodium falciparum 20S proteasome beta5 subunit using suc-LLVY-AMC as substrate at 95 nM after 4 hrs by fluorescence assay relative to control. The method in brief: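 Sorbitol-synchronized early trophozoites at 5% parasitemia exposed to 95 nM inhibitor for 4 h, then washed and lysed. 15 μg total protein assayed with 25 μM Suc-LLVY-AMC in Tris pH 7.5/0.02% SDS buffer; AMC release compared against DMSO-treated cells.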

Series [10] has as its system Plasmodium falciparum. In words: Growth inhibition of Plasmodium falciparum Dd2 infected in human erythrocytes at 0.5 to 1 nM after 72 hrs by SYBR green 1 dye based fluorescence assay relative to control. The format is cell-based. The following applies: Dd2, 72 h, read-out: GI.
For series [11], the target named is T3, 20S proteasome beta5 subunit (Proteasome Macropain subunit MB1) (Homo sapiens, UniProt P28074).
T3 sequence (P28074 whole entry): T1 sequence (P28074 whole entry)
The series is described as follows: Inhibition of human 20S proteasome beta5 subunit using suc-LLVY-AMC as substrate at 150 nM after 60 to 120 mins by fluorescence assay relative to control. To be noted: probe suc-LLVY-AMC. The method in brief:
as §1

The subject of series [12] is Plasmodium falciparum. The series is described as follows: Inhibition of schizont stage Plasmodium falciparum 20S proteasome beta1 subunit using z-LLE-AMC as substrate at 150 nM after 60 to 120 mins by fluorescence assay relative to control.
In series [13] the test system is Plasmodium falciparum. The series is described as follows: Inhibition of schizont stage Plasmodium falciparum 20S proteasome beta2 subunit using z-LRR-AMC as substrate at 150 nM after 60 to 120 mins by fluorescence assay relative to control.
Series [14] deals with Plasmodium falciparum. In words: Inhibition of schizont stage Plasmodium falciparum 20S proteasome beta5 using suc-LLVY-AMC as substrate at 150 nM after 60 to 120 mins by fluorescence assay relative to control.

What is called IC50 is the midpoint of a concentration-inhibition curve. With `CCCCCC(=O)N[C@@H](Cc1ccccc1)C(=O)N[C@@H](CCCC)C(=O)N[C@@H](Cc1ccccc1)C(=O)[C@@]1(C)CO1`, the IC50 in the series on HepG2 was 30.8 nM; in the series on Plasmodium falciparum [1], 6.7 nM.
For the compound `CCCCCC(=O)N[C@@H](C(=O)N[C@@H](CCCC)C(=O)N[C@@H](CC(C)C)C(=O)[C@@]1(C)CO1)C(C)C`, the figures for the IC50 in the series on Plasmodium falciparum [2], in the series with HepG2 and in the series with Plasmodium falciparum [1] were 130 nM, 1240 nM and 3.27 nM, respectively. For the same compound, the inhibition at 0.05 µM in series [3] is at most 10%. In addition, the inhibition with Plasmodium falciparum [4] was 10 to 47%; in the series on Plasmodium falciparum [5], 6%; with Plasmodium falciparum [6], 9%; in the series with Plasmodium falciparum [7] it was 45%; with Plasmodium falciparum [9] it was 40 to 60%. In addition, in [8], the Ki was determined as 39200 nM. Moreover, the inhibition at up to 0.001 µM in the series on Plasmodium falciparum [10] is under 10%.
For the compound `CCCCCC(=O)N[C@@H](Cc1ccncc1)C(=O)N[C@@H](CCCC)C(=O)N[C@@H](CC(C)C)C(=O)[C@@]1(C)CO1`, the IC50 was under 0.283 nM with HepG2 and 3.28 nM in the series with Plasmodium falciparum [1].
Consider `CCCCCC(=O)N[C@@H](Cc1ccccc1)C(=O)N[C@@H](CCCC)C(=O)N[C@@H](CC(C)C)C(=O)[C@@]1(C)CO1`, for which the half-inhibitory concentration (IC50) with HepG2 came out at 22.7 nM; in the series with Plasmodium falciparum [1], 4.04 nM.
For `CCCCCC(=O)N[C@@H](Cc1ccc(N)cc1)C(=O)N[C@@H](CCCC)C(=O)N[C@@H](CC(C)C)C(=O)[C@@]1(C)CO1`, in that order: 6.32 nM and 5.99 nM.
For `CCCCCC(=O)N[C@H](C(=O)N[C@@H](CCCC)C(=O)N[C@@H](CC(C)C)C(=O)[C@@]1(C)CO1)C(C)C`, the IC50 with HepG2 stood at 134 nM; in the series on Plasmodium falciparum [1], 4.11 nM. Further, the inhibition at 0.05 µM in [3] turned out to be 89%. In addition, the inhibition was 10 to 47% in the series on Plasmodium falciparum [4] and 40 to 60% in the series on Plasmodium falciparum [9]. The same compound had a Ki in [8] of 3740 nM.
As for `CCCCCC(=O)N[C@@H](Cc1c[nH]c2ccccc12)C(=O)N[C@@H](CCCC)C(=O)N[C@@H](Cc1ccccc1)C(=O)[C@@]1(C)CO1`, the results for the IC50 with HepG2 and in the series on Plasmodium falciparum [1] were 6.41 nM and 9.77 nM, respectively.
For `CCCCCC(=O)N[C@@H](Cc1c[nH]c2ccccc12)C(=O)N[C@@H](Cc1c[nH]c2ccccc12)C(=O)N[C@@H](CC(C)C)C(=O)[C@@]1(C)CO1`, in that order: 11.7 nM and 3.7 nM.
Turning to `CCCCCC(=O)N[C@@H](Cc1c[nH]c2ccccc12)C(=O)N[C@@H](Cc1c[nH]c2ccccc12)C(=O)N[C@@H](Cc1ccccc1)C(=O)[C@@]1(C)CO1`, the IC50 with HepG2 was found to be 346 nM; in the series on Plasmodium falciparum [1] it was 9.38 nM. The inhibition with Plasmodium falciparum [4] was 10 to 47%; with Plasmodium falciparum [9] it was 40 to 60%.
The compound `CCCCCC(=O)N[C@@H](Cc1c[nH]c2ccccc12)C(=O)N[C@@H](CCCC)C(=O)N[C@@H](CC(C)C)C(=O)[C@@]1(C)CO1` registered an IC50 in the series with Plasmodium falciparum [1] of 3.11 nM.
In the case of `CCCCCC(=O)N[C@H](Cc1c[nH]c2ccccc12)C(=O)N[C@@H](CCCC)C(=O)N[C@@H](CC(C)C)C(=O)[C@@]1(C)CO1`, the IC50 came out at 915 nM in the series with HepG2 and 2.92 nM with Plasmodium falciparum [1]. In [3], this compound registered an inhibition at 0.05 µM of at most 10%. For the same compound, the inhibition in the series on Plasmodium falciparum [4] lay within 10 to 47%; in the series with Plasmodium falciparum [9], 40 to 60%.
Take `CCCCCC(=O)N[C@@H](Cc1ccc(NC(=O)OC(C)(C)C)cc1)C(=O)N[C@@H](CCCC)C(=O)N[C@@H](Cc1ccccc1)C(=O)[C@@]1(C)CO1`: the IC50 in the series on HepG2 turned out to be 478 nM; in the series with Plasmodium falciparum [1] it was 5.45 nM. Moreover, the inhibition in the series with Plasmodium falciparum [4] lay within 10 to 47%; with Plasmodium falciparum [9], 40 to 60%.
Turning to `CCCCCC(=O)N[C@H](Cc1ccc(N)cc1)C(=O)N[C@@H](Cc1ccc(N)cc1)C(=O)N[C@@H](CC(C)C)C(=O)[C@@]1(C)CO1`, the figures for the IC50 with HepG2 and in the series with Plasmodium falciparum [1] were 0.91 nM and 59.6 nM, respectively.
As to `CCCCCC(=O)NC(Cc1ccc(NC(=O)OC(C)(C)C)cc1)C(=O)N[C@@H](Cc1ccc(NC(=O)OC(C)(C)C)cc1)C(=O)N[C@@H](Cc1ccccc1)C(=O)[C@@]1(C)CO1` (single isomer, unassigned), the IC50 with HepG2 was determined as 45.7 nM; in the series on Plasmodium falciparum [1], 12.2 nM.
Taken in the same sequence, the figures for `CCCCCC(=O)N[C@@H](Cc1ccc(NC(=O)OC(C)(C)C)cc1)C(=O)N[C@@H](CCCC)C(=O)N[C@@H](CC(C)C)C(=O)[C@@]1(C)CO1` were 80.2 nM and 5.55 nM.
For `CCCCCC(=O)N[C@H](Cc1ccc(N)cc1)C(=O)N[C@@H](Cc1ccc(N)cc1)C(=O)N[C@@H](Cc1ccccc1)C(=O)[C@@]1(C)CO1`, the values for the IC50 with HepG2 and with Plasmodium falciparum [1] were 952 nM and 68.2 nM, respectively.
Regarding `CCCCCC(=O)N[C@@H](Cc1ccncc1)C(=O)N[C@@H](CCCC)C(=O)N[C@@H](Cc1ccccc1)C(=O)[C@@]1(C)CO1`, the IC50 is under 0.283 nM in the series with HepG2 and 3.87 nM in the series on Plasmodium falciparum [1].
As to `CCCCCC(=O)N[C@H](C(=O)N[C@@H](CCS(C)(=O)=O)C(=O)N[C@@H](CC(C)C)C(=O)[C@@]1(C)CO1)C(C)C`, the inhibition at 0.15 µM in series [11] was 98%. Besides, the inhibition was 16% in the series with Plasmodium falciparum [12]; 29% with Plasmodium falciparum [13]; 45% in the series with Plasmodium falciparum [14]; 10 to 47% in the series on Plasmodium falciparum [4]; 40 to 60% in the series with Plasmodium falciparum [9]. Also, the inhibition at 0.05 µM in [3] is 97%. Moreover, the Ki in [8] was determined as 375 nM. For the same compound, the inhibition at up to 0.001 µM with Plasmodium falciparum [10] is under 10%.
Consider `CCCCCC(=O)N[C@H](Cc1ccncc1)C(=O)N[C@@H](CCCC)C(=O)N[C@@H](CC(C)C)C(=O)[C@@]1(C)CO1`, for which the results for the IC50 in the series with HepG2 and in the series on Plasmodium falciparum [1] were under 0.283 nM and 21.8 nM, respectively.
In the case of `CCCCCC(=O)N[C@@H](Cc1ccc(N)cc1)C(=O)N[C@@H](CCCC)C(=O)N[C@@H](Cc1ccccc1)C(=O)[C@@]1(C)CO1`, the IC50 in the series on HepG2 turned out to be 3410 nM; in the series on Plasmodium falciparum [1], 81.8 nM. Also, the inhibition in the series on Plasmodium falciparum [4] is 10 to 47%; in the series with Plasmodium falciparum [9] it was 40 to 60%.
Consider `CCCCCC(=O)NC(Cc1ccc(NC(=O)OC(C)(C)C)cc1)C(=O)N[C@@H](Cc1ccc(NC(=O)OC(C)(C)C)cc1)C(=O)N[C@@H](CC(C)C)C(=O)[C@@]1(C)CO1` (single isomer, unassigned), for which the IC50 in the series with HepG2 worked out at 118 nM; with Plasmodium falciparum [1], 13.5 nM.
